Yeast lifespan up: extends the lifespan of yeast | S. cerevisiae growth with nicotinamide, OD615; deaD strain in restrictive glucose medium | inhibition of the nicotinamide effect, % at 10 µM | AID 775 | 130,000 compounds, 0.68% hits;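 active = inhibition above a set limit, placed 3 SD over the median of all compounds, cut at about 26% in these data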;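 also: 0% = nicotinamide-treated wells and 100% = cells grown without nicotinamide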
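Assay system: engineered S. cerevisiae DeaD replicative-lifespan strain, galactose-grown log-phase cells; medium: restrictive CSMM-D dextrose medium; also added: nicotinamide, 1.5 mM, co-present with compound; schedule: 48 h compound exposure at 30 °C, humidified; detection: absorbance at 615 nm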
S1P3 antagonist: blocks the human S1P3 receptor. AID 485. CHO S1P3 NFAT-BLA reporter, FRET fluorescence, antagonist mode. 170,000 compounds, 0.27% hits. Q99500. inhibition, % at 4.98 µM;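 active = inhibition above the plate cutoff, the mean inhibition of test wells on that plate plus 3 SD, cut at about 28% in these data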;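 also: cells challenged with S1P at its EC80 of 0.8 µM; blue over green emission ratio from cleaved BLA substrate after 4 h stimulation; 0% = S1P-stimulated wells and 100% = unstimulated DMSO-only wells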
Target sequence (Q99500 whole entry, looked up): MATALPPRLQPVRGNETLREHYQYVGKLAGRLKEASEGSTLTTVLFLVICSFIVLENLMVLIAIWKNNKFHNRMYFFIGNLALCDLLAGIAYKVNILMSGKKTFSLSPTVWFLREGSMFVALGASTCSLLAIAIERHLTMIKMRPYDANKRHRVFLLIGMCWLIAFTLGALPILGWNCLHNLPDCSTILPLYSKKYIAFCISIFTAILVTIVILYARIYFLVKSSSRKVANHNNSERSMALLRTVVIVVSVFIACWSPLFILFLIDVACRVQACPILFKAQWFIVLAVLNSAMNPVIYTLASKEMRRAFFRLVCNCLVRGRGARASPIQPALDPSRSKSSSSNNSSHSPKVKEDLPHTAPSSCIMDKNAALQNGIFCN
Yeast growth inh: yeast BB579 growth reduction in restrictive medium | S. cerevisiae BB579 growth, OD615, 48 h | inhibition, % at 10 µM | 140,000 compounds, 0.51% hits | AID 804;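 active = inhibition above a set limit, 3 SD over the mean compound inhibition, cut at about 44% in these data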
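controls = amphotericin B 10 µg/mL, positive | assay system = DeaD yeast strain BB579 | schedule = 48 h compound exposure at 30 °C after 4 h preincubation | detection = OD615 turbidity measurement | medium = restrictive CSMM-D medium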
* = called active by the depositor. This is a sample that favours compounds with a hit; in the whole collection about 0.98% have one here.

Results for O=C(c1cn(-c2ccccc2)nc1-c1ccc(F)cc1)N1CCCCC1 ?
Yeast lifespan up: 6.8; S1P3 antagonist: -3.0; Yeast growth inh: -36.8

What do the screens show for `COc1ccc(/C=C2\SC(=S)N(C(Cc3ccccc3)C(=O)O)C2=O)cc1` (stereo unspecified)?
S1P3 antagonist: -14.8

How did O=C(CC(=O)c1cc(Cl)ccc1O)c1ccccc1 do in these assays?
Yeast lifespan up: -12.4; S1P3 antagonist: -12.0; Yeast growth inh: 81.6*

What do the screens show for `CCOC(=O)c1c(C)[nH]c(C(=O)CSc2nnc(C3CC3)n2N)c1C`?
Yeast lifespan up: -6.7; Yeast growth inh: -6.5

How did O=S(=O)(Nc1ccc(-n2cccc2)cc1)c1ccc(Cl)c(Cl)c1 do in these assays?
S1P3 antagonist: 4.1

How did Cc1cc(C)c2c(N=NN3CCOCC3)[nH]nc2n1 do in these assays?
Yeast lifespan up: -4.1; S1P3 antagonist: 9.9; Yeast growth inh: 66.3*

What do the screens show for `CC(=O)N1CCC(=O)Nc2ccc([N+](=O)[O-])cc21`?
S1P3 antagonist: 0.7

Results for Cn1nnnc1SCCNCC#Cc1ccccc1 ?
Yeast lifespan up: 113.9*; S1P3 antagonist: 2.6; Yeast growth inh: -14.0

Results for Cc1ccc(NC(=O)CSc2nc(N)c(-c3ccccc3)c(=O)[nH]2)cc1Cl ?
S1P3 antagonist: -15.8

How did Cc1cccc(/C=N/NC(=O)c2ccc(Br)cc2)c1 do in these assays?
Yeast lifespan up: -1.6; S1P3 antagonist: 6.5; Yeast growth inh: -41.6

Results for CCOC(=O)C(=NC(C)CC)NNc1ccc(Br)cc1 (stereo unspecified) ?
Yeast lifespan up: -6.6; S1P3 antagonist: 14.4; Yeast growth inh: 92.6*

How did CCc1cccc(C)c1NC(=S)NCc1ccc2[nH]c(C)cc2c1 do in these assays?
Yeast lifespan up: -1.6; S1P3 antagonist: -2.9; Yeast growth inh: 53.7*

What do the screens show for `CCOC(=O)c1ccc2c(c1)n(CC)c(/C=C/N(C)c1ccccc1)[n+]2CC`?
Yeast lifespan up: 6.7; S1P3 antagonist: -4.5; Yeast growth inh: -22.9

What do the screens show for `O=C(NCc1ccc2c(c1)OCO2)c1nnc(Cc2ccc(F)cc2)o1`?
Yeast lifespan up: 0.5; S1P3 antagonist: 105.9*; Yeast growth inh: -32.3

What do the screens show for `CCOC(=O)C1CCN(Cc2coc3c(Cl)cc(Cl)cc3c2=O)CC1`?
Yeast lifespan up: -5.0; Yeast growth inh: -30.2

Results for CCOc1ccc(/C=C/C(=O)c2cc(Br)ccc(=O)c2O)cc1 ?
Yeast lifespan up: 3.7; S1P3 antagonist: -12.8; Yeast growth inh: 92.5*

What do the screens show for `CCC(=O)Nc1nc(C)c(Oc2ccccc2)c(=O)[nH]1`?
Yeast lifespan up: -7.4; Yeast growth inh: -27.9

What do the screens show for `O=S(=O)(c1cccs1)N1CCN(CC(O)COc2cccc(Br)c2)CC1` (stereo unspecified)?
Yeast lifespan up: -17.6; Yeast growth inh: 14.6

Results for CC(=O)N1CCN(c2ccc(OC[C@H]3CO[C@](Cn4ccnc4)(c4ccc(Cl)cc4Cl)O3)cc2)CC1 ?
Yeast lifespan up: -7.2; S1P3 antagonist: 9.8; Yeast growth inh: 93.1*

How did COc1cccc(C(=O)Nc2ncc3c(n2)CC(c2ccc(OC)cc2OC)CC3=O)c1 (stereo unspecified) do in these assays?
Yeast lifespan up: -13.9; S1P3 antagonist: 15.7; Yeast growth inh: -49.0

Results for Cc1ccc2c(c1)Cc1nc3ccccc3nc1-2 ?
S1P3 antagonist: -3.6

How did C=CCNc1nc(NCCN2CCOCC2)nc(N2CCOCC2)n1 do in these assays?
Yeast lifespan up: -9.9; S1P3 antagonist: -28.4; Yeast growth inh: -56.8

What do the screens show for `C=CCn1c(O)c(C(CC)=NCCN2CCOCC2)c(=O)[nH]c1=O`?
Yeast lifespan up: 37.5*; S1P3 antagonist: 2.3; Yeast growth inh: 20.4

What do the screens show for `CCOC(=O)C1Cc2cc3c(cc2C1=O)CC(C(=O)OCC)C3=O` (stereo unspecified)?
Yeast lifespan up: 50.8*; S1P3 antagonist: 1.3; Yeast growth inh: -9.9

What do the screens show for `Cc1ccc(C(=O)NCC(=O)N/N=C/c2sccc2C)cc1[N+](=O)[O-]`?
S1P3 antagonist: -5.6

Results for CCCCNC(=O)N1CCN(c2ccccc2OC)CC1 ?
S1P3 antagonist: -19.3

How did CCCn1c(=O)c2[nH]cnc2n(-c2ccccc2C)c1=O do in these assays?
S1P3 antagonist: 4.7

How did CC(C)CC1(C(=O)NCCN2CCOCC2)C=CCN1C(=O)c1ccccc1 (stereo unspecified) do in these assays?
Yeast lifespan up: 2.4; S1P3 antagonist: -6.4; Yeast growth inh: -41.2

How did Cc1cc(C)cc(Oc2ccccc2CO)c1 do in these assays?
S1P3 antagonist: -0.1

What do the screens show for `Cc1ccc(-c2cc3ccccc3nc2N2CCCC2)cc1`?
Yeast lifespan up: -8.5; Yeast growth inh: -28.6

What do the screens show for `COC(=O)c1[nH]c(C)c(/C(O)=C2\C(=O)C(=O)N(CCN(C)C)C2c2ccco2)c1C` (stereo unspecified)?
Yeast lifespan up: -6.8; S1P3 antagonist: -3.4; Yeast growth inh: -0.1

What do the screens show for `Cc1nc2cc(N)ccc2n1-c1ccccc1`?
S1P3 antagonist: 11.3

What do the screens show for `COC(=O)c1ccc(OC)c(OC)c1Cl`?
S1P3 antagonist: -15.4

Screening results (PubChem BioAssay)
